A selection: hits, their analogues and other compounds. The true share with any hit is near 3.5%.
PAFAH1B3 FP inh: PAFAH1B3 (human) inhibition; recombinant PAFAH1B3, FP-rhodamine probe, fluorescence polarization; 340,000 compounds, 0.28% hits; inhibition, % at 3.39 µM;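 active = inhibition above the screen-wide average of all tested compounds plus 3 SD, cut at about 25% in these data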;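 also: 0% = enzyme with DMSO only and 100% = wells lacking PAFAH1B3 protein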
pPAFAH inh: inhibitors of human plasma PAF acetylhydrolase (pPAFAH); Q13093; recombinant pPAFAH, FP-rhodamine probe fluorescence polarization; inhibition, % at 3.39 µM; 330,000 compounds, 1.5% hits;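 active = inhibition above the mean inhibition across the screen plus 3 SD, cut at about 25% in these data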;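 also: inhibitors block binding of the rhodamine activity-based probe so polarization drops; 0% = enzyme with DMSO and 100% = wells lacking pPAFAH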
PREPL inh: inhibitors of human prolyl oligopeptidase-like enzyme PREPL; Q4J6C6; recombinant PREPL, fluorescence polarization activity-based probe; inhibition, % at 5.96 µM; 320,000 compounds, 0.68% hits; in the data active = inhibition above about 43%;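 also: 0% = enzyme with DMSO and 100% = wells lacking enzyme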
PAFAH2 FP inh: inhibitors of human PAFAH2; 340,000 compounds, 0.99% hits; inhibition, % at 3.39 µM; Q99487; recombinant PAFAH2, FP-rhodamine activity probe, fluorescence polarization;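 active = inhibition above the mean over all tested compounds plus 3 SD, cut at about 30% in these data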;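 also: inhibitors block probe labeling of enzyme so polarization drops; 0% = enzyme with DMSO and 100% = wells lacking PAFAH2 protein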
Apaf1 inhib: inhibitors of human Apaf-1 apoptosome; O14727; reconstituted apoptosome caspase-3 activity, DEVD-Rh110 fluorescence; inhibition, % at 20 µM; 330,000 compounds, 0.71% hits; AID 489030; active = inhibition of at least 40% at 20 µM;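 also: plate controls were DMSO wells for no effect and DEVD-CHO caspase inhibitor wells for full effect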
Target sequence (O14727 whole entry, looked up): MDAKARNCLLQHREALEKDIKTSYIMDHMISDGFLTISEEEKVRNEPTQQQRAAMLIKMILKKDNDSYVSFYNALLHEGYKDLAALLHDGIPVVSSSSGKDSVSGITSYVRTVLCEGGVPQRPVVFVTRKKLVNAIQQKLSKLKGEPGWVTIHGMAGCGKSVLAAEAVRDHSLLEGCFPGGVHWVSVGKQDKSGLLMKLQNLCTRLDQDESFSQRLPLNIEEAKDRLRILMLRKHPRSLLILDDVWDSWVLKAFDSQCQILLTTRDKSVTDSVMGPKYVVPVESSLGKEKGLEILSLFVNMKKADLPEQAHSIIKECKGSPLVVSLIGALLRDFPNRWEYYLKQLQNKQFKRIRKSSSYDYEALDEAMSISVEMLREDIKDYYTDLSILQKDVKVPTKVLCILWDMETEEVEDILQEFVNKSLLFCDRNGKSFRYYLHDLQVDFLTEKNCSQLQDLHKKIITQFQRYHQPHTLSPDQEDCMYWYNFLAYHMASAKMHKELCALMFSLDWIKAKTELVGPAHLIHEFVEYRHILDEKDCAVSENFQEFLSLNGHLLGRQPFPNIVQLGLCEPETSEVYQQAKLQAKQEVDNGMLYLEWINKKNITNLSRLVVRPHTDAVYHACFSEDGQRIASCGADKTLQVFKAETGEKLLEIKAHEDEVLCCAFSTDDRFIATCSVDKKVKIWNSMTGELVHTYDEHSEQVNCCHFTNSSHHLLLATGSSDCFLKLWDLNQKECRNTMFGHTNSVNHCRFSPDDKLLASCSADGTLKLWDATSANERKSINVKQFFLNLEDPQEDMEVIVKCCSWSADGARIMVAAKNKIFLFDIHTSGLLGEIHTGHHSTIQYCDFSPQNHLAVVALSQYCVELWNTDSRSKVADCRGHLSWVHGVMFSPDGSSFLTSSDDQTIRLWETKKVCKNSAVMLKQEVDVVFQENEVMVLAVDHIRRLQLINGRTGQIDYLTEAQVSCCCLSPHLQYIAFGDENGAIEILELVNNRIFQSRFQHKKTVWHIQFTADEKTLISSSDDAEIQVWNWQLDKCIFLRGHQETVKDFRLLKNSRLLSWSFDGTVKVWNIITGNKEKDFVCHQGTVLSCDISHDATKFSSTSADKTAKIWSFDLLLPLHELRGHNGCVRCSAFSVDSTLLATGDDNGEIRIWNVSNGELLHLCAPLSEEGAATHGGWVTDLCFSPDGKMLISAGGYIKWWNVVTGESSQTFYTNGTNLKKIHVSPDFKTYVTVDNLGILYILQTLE
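Material: cell-free apoptosome with Apaf-1, procaspase-3 and caspase-9; Buffer or medium: Hepes pH 7.5 with detergent and BSA; Reagent: cytochrome c trigger plus (Z-DEVD)2-Rh110 caspase-3 substrate; Times: compound with Apaf-1, dATP, procaspase-3 30 min, then 50 min reaction, room temperature; Technique: Rh110 fluorescence intensity.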
PAFAH1B2 FP inh: PAFAH1B2 (human) inhibition. P68402. recombinant PAFAH1B2, FP-rhodamine activity probe, fluorescence polarization. inhibition, % at 3.39 µM. 340,000 compounds, 1.2% hits. AID 492953;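 active = inhibition above the mean of all tested compounds plus 3 SD, cut at about 24% in these data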;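 also: 0% = enzyme with DMSO and 100% = wells lacking PAFAH1B2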
Active calls of the source: *; · = no result shown.

SMILES	PAFAH1B3 FP inh	pPAFAH inh	PREPL inh	PAFAH2 FP inh	Apaf1 inhib	PAFAH1B2 FP inh
COc1c(/C=C2\SC(=Nc3ccccc3Cl)NC2=O)cccc1[N+](=O)[O-]	10	17	16	20	3	6
COc1cccc(C(=O)Nc2ccc(N3CCN(C(=O)c4cccs4)CC3)cc2)c1	9	-2	33	5	14	0
O=C(Nc1ccc2c(c1)OCCO2)Nc1ccc2c(c1)OCO2	7	6	3	-3	5	5
O=C(CN1C(=O)C2CCCCC2C1=O)Nc1cc([N+](=O)[O-])ccc1F (centres undefined)	6	3	11	-7	-1	8
CCN1/C(=C/C=C/c2oc3ccc4ccccc4c3[n+]2CC)Oc2ccc3ccccc3c21	·	42*	-62	·	76*	·
O=[N+]([O-])c1ccc(Sc2cccc[n+]2[O-])c2nonc12	83*	·	·	90*	·	56*
CC1Cc2ccccc2N1C(=O)c1cc2cccnc2n(C)c1=O (centres undefined)	8	2	-8	0	-2	5
CCc1cccc(NC(=S)Nc2cccc3ccccc23)c1	6	5	3	-11	79*	5
COc1ccc(N2CCCC2)c(NC(=O)COc2ccccc2)c1	5	5	8	2	15	-2
COCCNC(=O)CC(=O)N/N=C/c1cccc(C(=O)OC)c1	-1	3	2	-1	-12	3
Cc1cccc2nnc(-c3ccccc3)n12	4	·	·	-2	·	-1
Cc1ccc(C(=O)N2CC(C)OC(C)C2)cc1S(=O)(=O)N1CCCCC1 (centres undefined)	-3	1	4	3	-12	7
O=C(Nc1cccc(-c2csc(Nc3ccccc3)n2)c1)c1cc([N+](=O)[O-])cc(C(F)(F)F)c1	27*	30*	6	-14	10	28*
O=C(OCC(=O)c1ccccc1Br)c1ccncc1	1	4	5	2	-1	3
OCCN1CCN(c2ncnc3c2c(-c2ccccc2)cn3-c2ccc(F)cc2)CC1	4	25*	23	-5	-6	-1
Cc1ccc(C(=O)Nn2cnnc2)cc1	3	4	5	-13	6	0
CC(=O)c1sc(NC(=O)C2CCN(C(=O)c3ccc(F)cc3)CC2)nc1-c1ccccc1	3	7	1	3	12	3
CCOC(=O)c1cccc(S(=O)(=O)N2CCOCC2)c1	7	-1	-2	-4	4	1
COc1ccccc1N1CCN(CCN2C(=O)CC(=C3c4ccccc4-c4ccccc43)C2=O)CC1	·	29*	7	·	12	·
COc1ccc(-n2cnnc2SCc2ncc(-c3ccccc3)o2)cc1	3	2	-23	-6	9	4
Cc1nc2ccccn2c1-c1ccnn1S(=O)(=O)c1ccc(F)cc1	-3	3	-10	12	-4	31*
CC[n+]1c(/C=C/N(C)c2ccccc2)oc2ccc(Cl)cc21	1	9	10	0	3	1
Oc1c(Cl)cc(CN2CCOCC2)c2cccnc12	8	28*	13	7	0	5
CCN(CC)S(=O)(=O)c1ccc(Cl)c(NC(=O)COC(=O)/C=C/c2cc(OC)c(OC)c(OC)c2)c1	3	10	-1	13	3	-1
O=C(O)c1cc(S(=O)(=O)NC(Cc2c[nH]c3ccccc23)C(=O)O)ccc1Cl (centres undefined)	5	6	5	7	8	25*
SMILES	PAFAH1B3 FP inh	pPAFAH inh	PREPL inh	PAFAH2 FP inh	Apaf1 inhib	PAFAH1B2 FP inh
CC1CCN(C(=O)c2ccc3c(c2NCCO)C(=O)c2ccccc2C3=O)CC1	-4	12	22	-2	4	-1
COc1ccccc1C(=O)OCC(=O)Nc1ccc(OC(F)F)cc1	-6	28*	-1	48*	-11	-2
COC(=O)c1cc(OC)c(OC)cc1NC(=S)N1CCN(c2ccccc2)CC1	6	3	47*	6	7	-3
C=C1CCC[C@]2(C)C[C@H]3OC(=O)C(CN(Cc4ccc(OC)c(OC)c4)CC(C)O)[C@H]3CC12 (some centres undefined)	3	5	-2	15	11	12
O=S(=O)(Nc1cccc(-c2ccc(N3CCCCCC3)nn2)c1)c1ccccc1Cl	-1	29*	-4	-14	16	21
CCCCn1c(NS(=O)(=O)c2ccccc2)c(S(=O)(=O)c2ccc(C)cc2)c2nc3ccccc3nc21	66*	10	37	57*	·	36*
Cc1ccc(-c2c(C(=O)Nc3ccccc3C)c(C)[nH]c(=S)c2C#N)o1	·	27*	15	·	16	·
Cc1cccc(C2C3=C(Nc4[nH]n(-c5ccccc5)c(=O)c42)c2ccccc2C3=O)c1 (centres undefined)	21	·	·	62*	·	52*
CCOC(=O)C1=C(C)N(CCCCCC(=O)O)C(=O)NC1c1cccc([N+](=O)[O-])c1 (centres undefined)	3	1	-2	0	-9	7
Clc1ccc(C(c2ccccc2)N2CCNCC2)cc1 (centres undefined)	3	1	8	1	-13	4
C=CCOc1ccc(/C=C2\C(=N)N3N=C(S(=O)(=O)CC)SC3=NC2=O)cc1OC	6	1	1	3	7	-5
C[C@H]1COC(=O)[C@@H](Cc2ccc(F)cc2)CC/C=C/C[C@H](CC(=O)N(CCO)Cc2ccccc2)C(=O)N1	-2	1	12	-7	9	25*
O=C(NC(Cc1ccccc1)C(=O)O)C1CCN(S(=O)(=O)c2cccc(C(F)(F)F)c2)CC1 (centres undefined)	8	27*	3	-3	8	11
CNC(=O)COC(=O)/C=C/c1ccco1	6	5	8	0	3	-4
Nc1c(C(=O)NCc2ccccc2)sc2nc(N3CCOCC3)c3c(c12)CCCC3	-9	27*	25	6	20	4
O=C(O)c1ccc(-n2nnnc2SCc2ccccc2Br)cc1	5	1	-10	1	5	27*
CN(CC(=O)O)S(=O)(=O)c1ccc2c(c1)NC(=O)CC(=O)N2	4	4	-2	-8	-23	1
COc1ccc(NC(=O)COC(=O)CNC(=O)COc2ccccc2)cc1OC	5	·	·	4	0	3
O=C(O)c1nn(CCOc2ccc(Br)cc2)c(=O)c2ccccc12	1	1	-24	10	36	27*
CN(C)Cc1cc(O)c(CN(C)C)cc1O	14	23	6	10	65*	11
COc1ccccc1-n1c(SCC(=O)N2CCOCC2)nc(O)cc1=O	7	34*	10	0	8	-4
O=S(c1ccccc1)C(c1ccccc1)c1ccccc1 (centres undefined)	13	·	·	4	·	24*

Screens deposited in PubChem BioAssay by several laboratories.
